Screening results as filed in PubChem BioAssay.
Most compounds without a hit are left out; they make up all but 10% or so of the library.
WT yeast gro inh – growth inhibition of WT strain, primary screen, mitochondrial fusion inhibitor project, WT and mutant strains, chemical genetic | inhibition, % at 10 µM | AID 1362, 2008 | mitochondrial fusion phenotypic screen | 190,000 compounds, 2.1% hits; in the data active means inhibition above about 58%; tested in S. cerevisiae
PMI activator – activators of human PMI, primary screen, biochemical, fluorescence intensity, near-Km mannose 6-phosphate. Mannose-6-phosphate isomerase (Homo sapiens), P34949. purified human PMI, coupled resazurin fluorescence, 20 min; active compounds read high; 1 = vehicle control, 0 substrate-free wells. activation factor at 20 µM. 190,000 compounds, 0.005% hits;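 active means activation factor of 2 or more at 20 µM, relative to plate controls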
Target sequence (P34949 whole entry, looked up): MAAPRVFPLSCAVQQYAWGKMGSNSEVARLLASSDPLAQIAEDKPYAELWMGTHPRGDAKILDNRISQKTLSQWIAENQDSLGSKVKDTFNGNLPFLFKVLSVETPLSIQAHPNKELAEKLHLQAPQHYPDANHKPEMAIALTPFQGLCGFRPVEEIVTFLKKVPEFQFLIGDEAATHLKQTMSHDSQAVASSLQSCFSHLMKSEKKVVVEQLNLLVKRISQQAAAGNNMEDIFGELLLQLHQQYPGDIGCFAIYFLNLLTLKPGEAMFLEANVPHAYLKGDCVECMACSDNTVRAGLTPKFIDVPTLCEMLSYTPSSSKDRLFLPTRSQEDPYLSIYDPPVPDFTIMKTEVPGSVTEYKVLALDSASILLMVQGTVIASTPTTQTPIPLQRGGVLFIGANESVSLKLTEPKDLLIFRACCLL
Diaphorase act – compounds boosting diaphorase resazurin reduction – biochemical, uHTS, resorufin fluorescence, counter-screen for diaphorase-coupled primary assays, primary screen; Diaphorase/resazurin coupled assay, 16 min; active compounds read high; 1 = vehicle wells, 0 = NADH-free wells; activation factor at 20 µM; 190,000 compounds, 0.005% hits;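 active means diaphorase activity raised at least twofold by the compound at 20 µM; inactive means activation factor below 2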
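Material: purified diaphorase enzyme from Clostridium kluyveri; Also added: 0.114 mM NADH and 0.1 mM resazurin, final amounts; Doses: single compound dose of 20 µM, 1% DMSO final; Times: 16 min enzyme reaction, ambient temperature; Detection: resorufin fluorescence, excitation 544 nm, emission 590 nm; Measure: increased resorufin signal from activators or reducing compounds.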
L major viab – Leishmania major promastigote growth inhibition, primary screen | Leishmania major promastigotes, resazurin fluorescence viability | 200,000 compounds, 9% hits | inhibition, % at 10 µM | AID 1063, 2008; in the data active means inhibition above about 50%;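 further: promastigotes grown with compound for 44 hours at 28 °C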
PMI act hi M6P – human PMI activators, high substrate, primary screen, biochemical, fluorescence intensity, near-saturating mannose 6-phosphate | 190,000 compounds, 0.34% hits | coupled PMI enzyme assay, resazurin fluorescence, 20 min; active compounds read high; 1 = untreated enzyme, 0 = substrate-free blank | activation factor at 20 µM | Mannose-6-phosphate isomerase (Homo sapiens), P34949;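 active means activation factor of 2 or more at 20 µM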
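Test system: human phosphomannose isomerase with PGI, G6PDH, diaphorase coupling enzymes / Doses: 20 µM compound, 1% DMSO / Times: enzyme reaction with compound 20 min at room temperature / Measured by: Diaphorase-driven resazurin-to-resorufin fluorescence, excitation 544, emission 590 nm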
* hit, by the source's call.

For Cc1cc(C)c(C(=O)COC(=O)c2cc([N+](=O)[O-])ccc2NCCO)cc1C the results were WT yeast gro inh 1, PMI activator 0.9, Diaphorase act 0.9, L major viab 10 and PMI act hi M6P 1.
For COc1cccc(-c2nnc(Nc3nc4c(F)cccc4s3)o2)c1 the results were WT yeast gro inh 11, PMI activator 1.2, Diaphorase act 1.1, L major viab 1 and PMI act hi M6P 1.2.
For CCO[C@H]1OC(C(=O)N2CCOCC2)=C[C@@H](C)[C@@H]1CCCO the results were WT yeast gro inh 5, PMI activator 0.9, Diaphorase act 0.9, L major viab -5 and PMI act hi M6P 0.9.
COc1ccc(CN(Cc2cc3ccc(C)cc3[nH]c2=O)Cc2nnnn2C2CCCC2)cc1 was read as WT yeast gro inh 20, PMI activator 1, Diaphorase act 0.6 and PMI act hi M6P 0.8.
`O=C(CCC(=O)c1ccccc1)NCCc1c[nH]c2ccccc12` gave WT yeast gro inh 4, PMI activator 1, Diaphorase act 1, L major viab -3 and PMI act hi M6P 1.1.
`COc1ccc(C(c2nnnn2C2CCCC2)N2CCN(C3CCCC3)CC2)cc1OC` (stereo not given) gave WT yeast gro inh 6, PMI activator 1.1, Diaphorase act 0.9, L major viab 83* and PMI act hi M6P 1.1.
`O=C(Nc1ccc([N+](=O)[O-])cc1)Nc1nc(-c2ccc(Cl)s2)cs1` gave WT yeast gro inh 87*, PMI activator 1.1, Diaphorase act 1.1, L major viab 82* and PMI act hi M6P 1.2.
For CCN(CC)CCCOC(=O)c1ccc(OC)cc1O the results were WT yeast gro inh -3, PMI activator 1, Diaphorase act 0.9, L major viab 74* and PMI act hi M6P 0.9.
O=c1c(Cc2c(F)cccc2Cl)c(O)ccn1CC1CCCO1 (stereo not given) was read as WT yeast gro inh 11, PMI activator 1.1, Diaphorase act 1, L major viab -3 and PMI act hi M6P 1.1.
Screening CCn1cc(C(=O)OCc2ccccc2)c(=O)c2ccc(C)nc21 returned WT yeast gro inh 0, PMI activator 1, Diaphorase act 1, L major viab 78* and PMI act hi M6P 1.
For COc1cc(/C=N/Nc2nc(N3CCCCC3)nc(N3CCCCC3)n2)ccc1OC(=O)c1ccco1 the results were WT yeast gro inh 6, PMI activator 1, Diaphorase act 0.9, L major viab 60* and PMI act hi M6P 0.9.
CCOC(=O)c1cnc2c(C)cccc2c1Nc1ccc(N2CCOCC2)cc1 was read as WT yeast gro inh 23, PMI activator 1, Diaphorase act 0.8, L major viab 43 and PMI act hi M6P 0.8.
`CC(=O)Nc1cc(C(=O)NCc2ccco2)ccc1Sc1ccc(C)cc1` gave WT yeast gro inh 8, PMI activator 1, Diaphorase act 0.9, L major viab 75* and PMI act hi M6P 1.1.
For O=C(N/N=C/c1ccc([N+](=O)[O-])cc1)c1[nH]ncc1Br the results were WT yeast gro inh 15, PMI activator 1, Diaphorase act 1, L major viab -2 and PMI act hi M6P 1.
Nc1c(-c2ccccc2)c(CSc2nc3ccccc3[nH]2)nn1-c1ccc(Cl)cc1 was read as WT yeast gro inh 72*, PMI activator 1, Diaphorase act 1, L major viab 97* and PMI act hi M6P 1.
Screening COc1cc(Br)cc(CN2CCN(C/C=C/c3ccccc3)CC2)c1O returned WT yeast gro inh 29, PMI activator 1, Diaphorase act 0.8, L major viab 88* and PMI act hi M6P 0.8.
CCCCN(CCCC)C(=S)N/N=C/c1c(C)[nH]n(-c2ccccc2)c1=O was read as WT yeast gro inh 42, PMI activator 1.1, Diaphorase act 0.9, L major viab 96* and PMI act hi M6P 1.
Screening N#CC1=C(N)SC(N)=C(C#N)C1Cc1ccccc1 returned WT yeast gro inh 14, PMI activator 1.3, Diaphorase act 0.8, L major viab 55* and PMI act hi M6P 1.4.
CCN(CC)C(=O)N1CCN(Cc2ccc3c(c2)OCO3)CC1 was read as WT yeast gro inh 7, PMI activator 1, Diaphorase act 1, L major viab 2 and PMI act hi M6P 1.
`CCCNC(=O)Nc1ccc2c(c1)N(C)C(=O)c1ccccc1S2` gave WT yeast gro inh -4, PMI activator 0.8, Diaphorase act 0.8, L major viab -3 and PMI act hi M6P 0.8.
For CC1=C/C(=N\NC(=S)Nc2cccnc2)CC(C)(C)C1 the results were WT yeast gro inh 40, PMI activator 0.8, Diaphorase act 0.6, L major viab 99* and PMI act hi M6P 0.7.
Screening Cc1ccc(O)c(C(=O)c2coc(=N)c(C(=O)NC(C)C)c2)c1 returned WT yeast gro inh -1, PMI activator 1, Diaphorase act 1, L major viab 71* and PMI act hi M6P 1.1.
`CC1=NN(C(=S)Nc2ccccc2)C(c2ccccc2)C1` (stereo not given) gave WT yeast gro inh 7, PMI activator 0.9, Diaphorase act 0.9, L major viab 15 and PMI act hi M6P 0.9.
O=C1NC(c2ccccc2)=C(c2ccc3ccccc3n2)C(c2ccc(F)cc2)N1 (stereo not given) was read as WT yeast gro inh 1, PMI activator 0.7, Diaphorase act 0.7, L major viab 38 and PMI act hi M6P 0.9.
O=C(c1ccc(N2CCCCC2)c([N+](=O)[O-])c1)N(c1ccccn1)c1ccccn1 was read as WT yeast gro inh 10, PMI activator 1.1, Diaphorase act 1, L major viab -1 and PMI act hi M6P 1.
Screening CN(C(=O)COC(=O)c1ccc([N+](=O)[O-])cc1N)c1ccccc1 returned WT yeast gro inh -9, PMI activator 1, Diaphorase act 1, L major viab -9 and PMI act hi M6P 1.
CCOC(=O)C1(Cc2cccc(OC)c2)CCN(C/C=C/c2ccccc2)CC1 was read as WT yeast gro inh 39, PMI activator 0.8, Diaphorase act 0.8, L major viab 80* and PMI act hi M6P 0.8.
For CN(C)/N=C/C=C1\CC/C(=C\c2ccc(Br)cc2)C1=O the results were WT yeast gro inh 9, PMI activator 0.9, Diaphorase act 0.9, L major viab 77* and PMI act hi M6P 1.
